Assay results: ChEMBL document CHEMBL1949515, “Regioselective synthesis and antimicrobial activities of some novel aryloxyacetic acid derivatives” (2012)
In brackets after ≈: the same amount, converted by molar mass. Activity calls are given as the source filed them. No cut-off for these calls is given here.

Columns and labels:
Escherichia coli [1] = assay: Antibacterial activity against Escherichia coli ATCC 25922 after 24 hrs by agar well diffusion method; format: functional
Method in brief: (§1)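 Agar well diffusion on nutrient agar seeded with bacterial suspension at 1 × 10⁸ CFU/mL. Wells received compound solution from a stock of 100 mg per mL DMSO. Plates incubated 24 h at 37 °C. Read-out is inhibition zone diameter (mm), done in triplicate and averaged.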

Bacillus subtilis [2] = assay: Antibacterial activity against Bacillus subtilis ATCC 6633 after 24 hrs by two fold serial dilution method; format: functional; conditions: ATCC 6633, 24 h
Method in brief: (§2)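 MIC determined by two-fold serial dilution in the appropriate nutrient broth, only for compounds that gave sizeable inhibition zones in the well diffusion screen. Final concentrations stepped down by halves from 66 (66, 33, 16.5 …).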

Priestia megaterium [3] = assay: Antibacterial activity against Bacillus megaterium after 24 hrs by agar well diffusion method; format: functional; method in brief: as §1
Mycolicibacterium phlei [4] = assay: Antibacterial activity against Mycobacterium phlei after 24 hrs by agar well diffusion method; format: functional; method in brief: as §1
Candida albicans [5] = assay: Antifungal activity against Candida albicans NRRL Y-477 after 48 hrs by agar well diffusion method; format: functional
Method in brief: (§3)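 Fungal agar well diffusion on Sabouraud dextrose agar seeded at 1 × 10⁶ CFU/mL. Wells received compound solution from a 100 mg per mL DMSO stock. Incubation 48 h at 28 °C. Inhibition zone diameter (mm) measured in triplicate and averaged.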

Saccharomyces cerevisiae [6] = assay: Antifungal activity against Saccharomyces cerevisiae by two fold serial dilution method; format: functional; method in brief: as §2
Candida albicans [7] = assay: Antifungal activity against Candida albicans NRRL Y-477 by two fold serial dilution method; format: functional; method in brief: as §2
Micrococcus luteus [8] = assay: Antibacterial activity against Sarcina lutea after 24 hrs by agar well diffusion method; format: functional; method in brief: as §1
Priestia megaterium [9] = assay: Antibacterial activity against Bacillus megaterium after 24 hrs by two fold serial dilution method; format: functional; method in brief: as §2
Bacillus subtilis [10] = assay: Antibacterial activity against Bacillus subtilis ATCC 6633 after 24 hrs by agar well diffusion method; format: functional; method in brief: as §1
Pseudomonas aeruginosa [11] = assay: Antibacterial activity against Pseudomonas aeruginosa ATCC 27953 after 24 hrs by agar well diffusion method; format: functional; method in brief: as §1
Staphylococcus aureus [12] = assay: Antibacterial activity against Staphylococcus aureus ATCC 29213 after 24 hrs by agar well diffusion method; format: functional; method in brief: as §1
Klebsiella pneumoniae [13] = assay: Antibacterial activity against Klebsiella pneumoniae ATCC 13883 after 24 hrs by agar well diffusion method; format: functional; method in brief: as §1
Klebsiella pneumoniae [14] = assay: Antibacterial activity against Klebsiella pneumoniae ATCC 13883 after 24 hrs by two fold serial dilution method; format: functional; conditions: ATCC 13883, 24 h; method in brief: as §2
Saccharomyces cerevisiae [15] = assay: Antifungal activity against Saccharomyces cerevisiae after 48 hrs by agar well diffusion method; format: functional; method in brief: as §3
Candida albicans [16] = assay: Antifungal activity against Candida albicans NRRL Y-477 at 50 ug/ml after 48 hrs by agar well diffusion method; format: functional; conditions: NRRL Y-477, 48 h, read-out: DIZ
Method in brief: (§4)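 Fungal agar well diffusion. Plates were seeded with 1 × 10⁶ CFU/mL fungal suspension on Sabouraud dextrose agar. Wells were filled with compound solution from a 100 mg/mL DMSO stock. Plates were incubated 48 h at 28 °C. The mean inhibition zone diameter (mm) was taken from triplicate runs. Ketoconazole was the standard.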

Saccharomyces cerevisiae [17] = assay: Antifungal activity against Saccharomyces cerevisiae at 50 ug/ml after 48 hrs by agar well diffusion method; format: functional; conditions: read-out: DIZ; method in brief: as §4
Priestia megaterium [18] = assay: Antibacterial activity against Bacillus megaterium at 50 ug/ml after 24 hrs by agar well diffusion method; format: functional; conditions: read-out: DIZ
Bacillus subtilis [19] = assay: microbe, parasite or virus in culture; conditions: ATCC 6633, 24 h, read-out: DIZ
Micrococcus luteus [20] = assay: Antibacterial activity against Sarcina lutea at 50 ug/ml after 24 hrs by agar well diffusion method; format: functional; conditions: read-out: DIZ
Pseudomonas aeruginosa [21] = assay: microbe, parasite or virus in culture; conditions: ATCC 27953, 24 h, read-out: DIZ
Pseudomonas aeruginosa [22] = assay: Antibacterial activity against Pseudomonas aeruginosa ATCC 27953 after 24 hrs by two fold serial dilution method; format: functional; conditions: ATCC 27953, 24 h; method in brief: as §2
Mycolicibacterium phlei [23] = assay: Antibacterial activity against Mycobacterium phlei after 24 hrs by two fold serial dilution method; format: functional; method in brief: as §2
Escherichia coli [24] = assay: Antibacterial activity against Escherichia coli ATCC 25922 after 24 hrs by two fold serial dilution method; format: functional; conditions: ATCC 25922, 24 h; method in brief: as §2
Staphylococcus aureus [25] = assay: Antibacterial activity against Staphylococcus aureus ATCC 29213 after 24 hrs by two fold serial dilution method; format: functional; conditions: ATCC 29213, 24 h; method in brief: as §2
Klebsiella pneumoniae [26] = assay: microbe, parasite or virus in culture; conditions: ATCC 13883, 24 h, read-out: DIZ
Micrococcus luteus [27] = assay: Antibacterial activity against Sarcina lutea after 24 hrs by two fold serial dilution method; format: functional; method in brief: as §2
Staphylococcus aureus [28] = assay: microbe, parasite or virus in culture; conditions: ATCC 29213, 24 h, read-out: DIZ
Mycolicibacterium phlei [29] = assay: Antibacterial activity against Mycobacterium phlei at 50 ug/ml after 24 hrs by agar well diffusion method; format: functional; conditions: read-out: DIZ
Method in brief: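 Agar well diffusion. Plates were seeded with bacterial suspension at 1 × 10⁸ CFU/mL spread on nutrient agar. Wells received compound solution made as a 100 mg/mL DMSO stock. Plates were incubated 24 h at 37 °C. Read-out was inhibition zone diameter (mm), run in triplicate and averaged. Ciprofloxacin was the reference.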

Structure (SMILES)	diameter of the inhibition zone (DIZ) (Escherichia coli [1])	MIC (Bacillus subtilis [2]) [µg/mL]	diameter of the inhibition zone (DIZ) (Priestia megaterium [3])	diameter of the inhibition zone (DIZ) (Mycolicibacterium phlei [4])	diameter of the inhibition zone (DIZ) (Candida albicans [5])	MIC (Saccharomyces cerevisiae [6]) [µg/mL]	MIC (Candida albicans [7]) [µg/mL]	diameter of the inhibition zone (DIZ) (Micrococcus luteus [8])	MIC (Priestia megaterium [9]) [µg/mL]	diameter of the inhibition zone (DIZ) (Bacillus subtilis [10])	diameter of the inhibition zone (DIZ) (Pseudomonas aeruginosa [11])	diameter of the inhibition zone (DIZ) (Staphylococcus aureus [12])	diameter of the inhibition zone (DIZ) (Klebsiella pneumoniae [13]) [mm]	MIC (Klebsiella pneumoniae [14]) [µg/mL]	diameter of the inhibition zone (DIZ) (Saccharomyces cerevisiae [15]) [mm]	MIC (Escherichia coli [24]) [µg/mL]	further results
CC(=N/NC(=O)COc1ccc2ccccc2c1)/C(Cl)=N\Nc1ccc(Br)cc1	inactive	66 (≈ 139 µM)	21 mm	inactive	21 mm	16.5 (≈ 34.8 µM)	33 (≈ 69.7 µM)	inactive	16.5 (≈ 34.8 µM)	18 mm	inactive	inactive	21	33 (≈ 69.7 µM)	24		
CC(=O)N1CCN(c2ccc(OCC3COC(Cn4ccnc4)(c4ccc(Cl)cc4Cl)O3)cc2)CC1 (centres undefined) [KETOCONAZOLE]						4.12 (≈ 7.76 µM)	8.25 (≈ 15.5 µM)										zone of inhibition at 50 µg/mL (Candida albicans [16]): 22 mm; zone of inhibition at 50 µg/mL (Saccharomyces cerevisiae [17]): 23 mm
O=C(COc1ccc2ccccc2c1)NNCC(=O)Nc1nccs1	inactive	66 (≈ 185 µM)	22 mm	inactive	20 mm	16.5 (≈ 46.3 µM)	66 (≈ 185 µM)	inactive	8.25 (≈ 23.1 µM)	18 mm	inactive	inactive	23	33 (≈ 92.6 µM)	22		
O=C(COc1ccc2ccccc2c1)NN/C=C(\NNC(=O)COc1ccc2ccccc2c1)c1cc2ccccc2oc1=O	inactive	66 (≈ 110 µM)	20 mm	inactive	20 mm	16.5 (≈ 27.5 µM)	66 (≈ 110 µM)	inactive	16.5 (≈ 27.5 µM)	18 mm	inactive	inactive	21	33 (≈ 54.9 µM)	21		
O=C(O)c1cn(C2CC2)c2cc(N3CCNCC3)c(F)cc2c1=O [CIPROFLOXACIN]		8.25 (≈ 24.9 µM)							8.25 (≈ 24.9 µM)					16.5 (≈ 49.8 µM)		16.5 (≈ 49.8 µM)	zone of inhibition at 50 µg/mL (Priestia megaterium [18]): 24 mm; zone of inhibition at 50 µg/mL (Bacillus subtilis [19]): 22 mm; zone of inhibition at 50 µg/mL (Micrococcus luteus [20]): 20 mm; zone of inhibition at 50 µg/mL (Pseudomonas aeruginosa [21]): 24 mm; MIC (Pseudomonas aeruginosa [22]): 16.5 µg/mL (≈ 49.8 µM); MIC (Mycolicibacterium phlei [23]): 16.5 µg/mL (≈ 49.8 µM); MIC (Staphylococcus aureus [25]): 8.25 µg/mL (≈ 24.9 µM); zone of inhibition at 50 µg/mL (Klebsiella pneumoniae [26]): 25 mm; MIC (Micrococcus luteus [27]): 16.5 µg/mL (≈ 49.8 µM); zone of inhibition at 50 µg/mL (Staphylococcus aureus [28]): 20 mm; zone of inhibition at 50 µg/mL (Mycolicibacterium phlei [29]): 22 mm
CC(=N/NC(=O)COc1ccc(Cl)cc1Cl)/C(=N\Nc1ccc(Cl)cc1)Sc1ccccc1	inactive		inactive	13 mm	inactive	4.12 (≈ 7.9 µM)		inactive		inactive	inactive	inactive	24	16.5 (≈ 31.6 µM)	28		
CC(=N\NC(=O)COc1ccc2ccccc2c1)/C(=N\Nc1ccc(Cl)cc1)S(=O)(=O)c1ccccc1	28 mm	33 (≈ 61.7 µM)	23 mm	inactive	24 mm	8.25 (≈ 15.4 µM)	8.25 (≈ 15.4 µM)	inactive	16.5 (≈ 30.8 µM)	20 mm	26 mm	23 mm	24	16.5 (≈ 30.8 µM)	30	8.25 (≈ 15.4 µM)	MIC (Pseudomonas aeruginosa [22]): 16.5 µg/mL (≈ 30.8 µM); MIC (Staphylococcus aureus [25]): 16.5 µg/mL (≈ 30.8 µM)
CC(=N/NC(=O)COc1ccc(Cl)cc1Cl)/C(=N\Nc1ccc(Cl)cc1)S(=O)(=O)c1ccccc1	30 mm	8.25 (≈ 14.9 µM)	32 mm	30 mm	30 mm	4.12 (≈ 7.45 µM)	4.12 (≈ 7.45 µM)	26 mm	8.25 (≈ 14.9 µM)	29 mm	28 mm	27 mm	28	16.5 (≈ 29.8 µM)	32	4.12 (≈ 7.45 µM)	MIC (Pseudomonas aeruginosa [22]): 16.5 µg/mL (≈ 29.8 µM); MIC (Mycolicibacterium phlei [23]): 4.12 µg/mL (≈ 7.45 µM); MIC (Staphylococcus aureus [25]): 8.25 µg/mL (≈ 14.9 µM); MIC (Micrococcus luteus [27]): 8.25 µg/mL (≈ 14.9 µM)
CC(=N/NC(=O)COc1ccc2ccccc2c1)/C(Cl)=N\Nc1ccc(Cl)cc1	21 mm		inactive	16 mm	20 mm	16.5 (≈ 38.4 µM)	33 (≈ 76.9 µM)	inactive		inactive	inactive	inactive	24	16.5 (≈ 38.4 µM)	26	16.5 (≈ 38.4 µM)	
CC(=N/NC(=O)COc1ccc(Cl)cc1Cl)/C(Cl)=N\Nc1ccc(Cl)cc1	inactive	66 (≈ 147 µM)	20 mm	15 mm	18 mm	16.5 (≈ 36.8 µM)	66 (≈ 147 µM)	inactive	16.5 (≈ 36.8 µM)	18 mm	inactive	inactive	21	33 (≈ 73.6 µM)	24		
CC(=N/NC(=O)COc1ccc(Cl)cc1Cl)/C(=N\Nc1ccc(Br)cc1)Sc1ccccc1	inactive	66 (≈ 117 µM)	20 mm	inactive	20 mm	33 (≈ 58.3 µM)	66 (≈ 117 µM)	20 mm	16.5 (≈ 29.1 µM)	18 mm	inactive	inactive	18	66 (≈ 117 µM)	23		MIC (Micrococcus luteus [27]): 16.5 µg/mL (≈ 29.1 µM)
CC(=N/NC(=O)COc1ccc(Cl)cc1Cl)/C(Cl)=N\Nc1ccc(Br)cc1	inactive	66 (≈ 134 µM)	22 mm	inactive	21 mm	8.25 (≈ 16.7 µM)	33 (≈ 67 µM)	inactive	16.5 (≈ 33.5 µM)	18 mm	inactive	inactive	20	33 (≈ 67 µM)	27		
